Test [1] deals with T1, Serine/threonine-protein kinase Chk1 (Homo sapiens, UniProt O14757).
T1 sequence (O14757 whole entry): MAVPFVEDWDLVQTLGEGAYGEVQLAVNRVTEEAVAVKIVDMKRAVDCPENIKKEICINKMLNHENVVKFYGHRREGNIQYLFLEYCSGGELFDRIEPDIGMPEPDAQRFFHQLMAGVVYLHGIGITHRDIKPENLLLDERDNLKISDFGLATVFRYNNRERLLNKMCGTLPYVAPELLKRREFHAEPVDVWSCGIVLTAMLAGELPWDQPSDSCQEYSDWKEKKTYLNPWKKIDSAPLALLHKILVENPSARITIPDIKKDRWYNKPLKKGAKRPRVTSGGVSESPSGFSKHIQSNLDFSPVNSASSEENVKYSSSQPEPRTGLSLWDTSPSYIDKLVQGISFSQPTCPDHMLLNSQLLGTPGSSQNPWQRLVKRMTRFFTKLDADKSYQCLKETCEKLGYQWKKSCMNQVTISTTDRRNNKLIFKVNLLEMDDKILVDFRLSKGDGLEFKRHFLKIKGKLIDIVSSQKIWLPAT
Put plainly: Inhibition of human Chk1 expressed in Sf9 cells. In outline:
(§1)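 Full-length human Chk1 with an N-terminal GST tag, purified from baculovirus-infected Sf9 cells or purchased. Stopped with orthophosphoric acid and captured on phosphocellulose filters for scintillation counting. Percent inhibition at 10 µM; IC50 from 12 concentrations over 6 logs, duplicate points averaged.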

Test [2] has as its target T2, Serine/threonine-protein kinase Chk1 (Homo sapiens) (UniProt O14757).
T2 sequence (whole entry): T1 sequence (O14757 whole entry)
Put plainly: Inhibition of human Chk1 expressed in Sf9 cells at 10 uM. In outline: as §1

For test [3], the target named is T3, Proto-oncogene tyrosine-protein kinase Src (Homo sapiens, UniProt P12931). Put plainly: Inhibition of Src at 10 uM. In outline:
(§2)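 Started by adding cosubstrate (40 µM ATP stock with [33P]γ-ATP); 20 min at 30 °C. Stopped with 0.85% orthophosphoric acid, filtered on phosphocellulose, washed, then scintillation counted. Percent inhibition at 10 µM; IC50 reported.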

In test [4] the target is T3, Proto-oncogene tyrosine-protein kinase Src. Put plainly: Inhibition of Src. In outline: as §2
For test [5], the target named is Protein kinase C alpha type (Homo sapiens) (UniProt P17252). Put plainly: Inhibition of PKCalpha at 1 uM; values are per cent of control.
The target of test [6] is Mitogen-activated protein kinase 1 (Homo sapiens) (UniProt P28482). Put plainly: Inhibition of MAPK1 at 1 uM; values are per cent of control.
The test system of another test is HCT-116. Put plainly: Antiproliferative activity against human HCT116 cells […] by microculture tetrazolium assay. It is filed as functional, cell-based. In outline:
(§3)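 Human HCT116, human HT29 and murine L1210 tumour cells grown in RPMI 1640 with 10% fetal calf serum, 2 mM L-glutamine, penicillin/streptomycin and 10 mM HEPES pH 7.4. Compounds were taken from 10^-2 M DMSO stocks, diluted 1/100 in RPMI, and cells were exposed continuously to graded concentrations for four doubling times. MTT was added for 4 h at 37 °C and the formazan dissolved in DMSO. IC50 is the concentration lowering optical density 50% versus untreated cells.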

A further test concerns HT-29. Put plainly: Antiproliferative activity against human HT29 cells […] by microculture tetrazolium assay. Type of test: functional, cell-based. In outline:
as §3

Test [7] is filed under the species Homo sapiens. Put plainly: Residual activity of CaMKII at 1 uM.
In test [8] the target is Glycogen synthase kinase-3 alpha (Homo sapiens) (UniProt P49840). Put plainly: Inhibition of GSK3-alpha at 1 uM; values are per cent of control.
In test [9] the target is Cyclin-dependent kinase 5/CDK5 activator 1 (Homo sapiens) (UniProt Q00535+Q15078). Put plainly: Residual activity of CDK5/p25 at 1 uM.
The species named for test [10] is Homo sapiens. Put plainly: Residual activity of CDK1/cyclin B at 1 uM.
Test [11] is filed under the species Homo sapiens. Put plainly: Residual activity of PKA at 1 uM.
Test [12] is filed under the species Homo sapiens. Put plainly: Residual activity of CDK7/cyclin H at 1 uM.
For test [13], the target named is RAF proto-oncogene serine/threonine-protein kinase (Homo sapiens) (UniProt P04049). Put plainly: Residual activity of cRAF at 1 uM.
For test [14], the target named is Ribosomal protein S6 kinase beta-1 (Homo sapiens) (UniProt P23443). Put plainly: Residual activity of p70S6K at 1 uM.
The species named for test [15] is Homo sapiens. Put plainly: Inhibition of CDK2/cyclin A at 1 uM; values are per cent of control.
Test [16] deals with Glycogen synthase kinase-3 beta (Homo sapiens) (UniProt P49841). Put plainly: Inhibition of GSK3-beta at 1 uM; values are per cent of control.
The next test deals with L1210. Put plainly: Antiproliferative activity against mouse L1210 cells after four doubling times by microculture tetrazolium assay.
For test [17], the target named is Dual specificity mitogen-activated protein kinase kinase 1 (Homo sapiens) (UniProt Q02750). Put plainly: Residual activity of MEK1 at 1 uM.
For test [18], the target named is CDK9/cyclin T1 (Homo sapiens) (UniProt O60563+P50750). Put plainly: Inhibition of CDK9/cyclin T1 at 1 uM; values are per cent of control.
Test [19] has as its target Casein kinase II subunit alpha (Homo sapiens) (UniProt P68400). Put plainly: Residual activity of CK2 at 1 uM.
In test [20] the target is MAP kinase-activated protein kinase 2 (Homo sapiens) (UniProt P49137). Put plainly: Residual activity of MAPKAPK2 at 1 uM.
Test [21] has as its target T2, Serine/threonine-protein kinase Chk1 (Homo sapiens). Put plainly: Residual activity of Chk1 at 1 uM.
Test [22] concerns the target Casein kinase I isoform delta (Homo sapiens) (UniProt P48730). Put plainly: Inhibition of CK1delta at 1 uM; values are per cent of control.
The target in test [23] is RAC-alpha serine/threonine-protein kinase (Homo sapiens) (UniProt P31749). Put plainly: Inhibition of PKBalpha at 1 uM; values are per cent of control.

The structures appear in SMILES notation. Active and inactive are the calls of the source. The calls are words filed in the database; no cut-off is given here. Some results are limits rather than exact numbers.

T3 sequence (P12931 2-536 limits assumed): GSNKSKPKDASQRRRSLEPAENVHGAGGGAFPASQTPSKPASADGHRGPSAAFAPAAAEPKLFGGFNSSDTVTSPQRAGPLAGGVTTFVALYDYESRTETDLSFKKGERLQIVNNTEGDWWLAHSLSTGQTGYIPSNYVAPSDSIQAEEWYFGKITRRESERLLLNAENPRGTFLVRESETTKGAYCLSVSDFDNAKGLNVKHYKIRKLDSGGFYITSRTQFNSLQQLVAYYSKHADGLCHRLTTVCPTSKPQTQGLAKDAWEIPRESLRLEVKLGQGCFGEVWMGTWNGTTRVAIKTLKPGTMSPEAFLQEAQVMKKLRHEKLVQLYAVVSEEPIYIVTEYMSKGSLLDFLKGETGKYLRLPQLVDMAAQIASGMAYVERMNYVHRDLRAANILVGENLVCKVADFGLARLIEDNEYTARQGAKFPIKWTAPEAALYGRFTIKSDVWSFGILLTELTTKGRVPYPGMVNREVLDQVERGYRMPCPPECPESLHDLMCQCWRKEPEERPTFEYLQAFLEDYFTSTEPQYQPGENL
Chain of RAF proto-oncogene serine/threonine-protein kinase (Homo sapiens) (P04049 whole entry): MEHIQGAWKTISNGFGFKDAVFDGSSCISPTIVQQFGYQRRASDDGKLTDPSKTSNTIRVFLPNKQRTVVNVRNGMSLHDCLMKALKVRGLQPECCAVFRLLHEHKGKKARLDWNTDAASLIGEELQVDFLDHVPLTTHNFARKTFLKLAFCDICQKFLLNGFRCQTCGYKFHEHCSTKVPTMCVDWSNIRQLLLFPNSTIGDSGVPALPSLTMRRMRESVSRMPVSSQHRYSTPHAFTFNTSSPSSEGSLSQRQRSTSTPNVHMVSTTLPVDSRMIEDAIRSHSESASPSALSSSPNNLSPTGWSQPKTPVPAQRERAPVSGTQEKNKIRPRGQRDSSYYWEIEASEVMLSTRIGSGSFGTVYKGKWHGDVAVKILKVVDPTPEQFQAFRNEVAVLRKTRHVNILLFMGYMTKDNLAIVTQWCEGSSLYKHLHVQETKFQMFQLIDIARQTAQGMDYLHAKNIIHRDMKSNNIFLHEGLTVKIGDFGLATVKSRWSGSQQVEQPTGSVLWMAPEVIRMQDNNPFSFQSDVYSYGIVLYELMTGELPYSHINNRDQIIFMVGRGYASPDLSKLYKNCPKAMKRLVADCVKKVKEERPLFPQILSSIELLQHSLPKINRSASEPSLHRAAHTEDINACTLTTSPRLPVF
Chain of Glycogen synthase kinase-3 alpha (Homo sapiens) (P49840 2-483 limits assumed): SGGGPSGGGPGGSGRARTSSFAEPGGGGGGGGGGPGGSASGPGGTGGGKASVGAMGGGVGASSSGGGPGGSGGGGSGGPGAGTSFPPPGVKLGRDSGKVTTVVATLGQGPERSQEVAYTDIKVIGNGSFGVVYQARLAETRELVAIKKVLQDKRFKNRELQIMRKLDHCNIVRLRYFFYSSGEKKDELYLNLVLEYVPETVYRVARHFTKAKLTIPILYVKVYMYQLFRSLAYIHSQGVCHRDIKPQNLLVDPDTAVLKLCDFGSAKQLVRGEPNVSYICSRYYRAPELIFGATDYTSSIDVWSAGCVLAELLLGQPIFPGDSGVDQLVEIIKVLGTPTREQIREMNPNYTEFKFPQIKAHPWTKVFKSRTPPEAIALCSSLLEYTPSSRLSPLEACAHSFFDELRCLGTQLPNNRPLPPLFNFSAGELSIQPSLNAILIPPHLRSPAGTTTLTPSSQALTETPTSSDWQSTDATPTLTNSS
Chain of Ribosomal protein S6 kinase beta-1 (Homo sapiens) (P23443 whole entry, looked up): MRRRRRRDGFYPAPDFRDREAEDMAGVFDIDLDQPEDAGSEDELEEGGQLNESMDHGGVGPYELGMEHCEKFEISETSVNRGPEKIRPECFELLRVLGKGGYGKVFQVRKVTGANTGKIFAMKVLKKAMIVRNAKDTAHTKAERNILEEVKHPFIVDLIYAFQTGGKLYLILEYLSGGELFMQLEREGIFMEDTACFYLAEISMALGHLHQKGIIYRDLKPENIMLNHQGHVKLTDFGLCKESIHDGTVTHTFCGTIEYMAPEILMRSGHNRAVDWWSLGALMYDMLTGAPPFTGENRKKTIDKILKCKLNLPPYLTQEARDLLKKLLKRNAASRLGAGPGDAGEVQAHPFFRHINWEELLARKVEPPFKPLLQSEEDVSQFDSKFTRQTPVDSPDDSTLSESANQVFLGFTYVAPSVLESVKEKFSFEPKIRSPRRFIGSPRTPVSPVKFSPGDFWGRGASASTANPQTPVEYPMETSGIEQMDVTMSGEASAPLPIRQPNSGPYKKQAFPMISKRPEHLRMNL
Chain of Dual specificity mitogen-activated protein kinase kinase 1 (Homo sapiens) (Q02750 whole entry): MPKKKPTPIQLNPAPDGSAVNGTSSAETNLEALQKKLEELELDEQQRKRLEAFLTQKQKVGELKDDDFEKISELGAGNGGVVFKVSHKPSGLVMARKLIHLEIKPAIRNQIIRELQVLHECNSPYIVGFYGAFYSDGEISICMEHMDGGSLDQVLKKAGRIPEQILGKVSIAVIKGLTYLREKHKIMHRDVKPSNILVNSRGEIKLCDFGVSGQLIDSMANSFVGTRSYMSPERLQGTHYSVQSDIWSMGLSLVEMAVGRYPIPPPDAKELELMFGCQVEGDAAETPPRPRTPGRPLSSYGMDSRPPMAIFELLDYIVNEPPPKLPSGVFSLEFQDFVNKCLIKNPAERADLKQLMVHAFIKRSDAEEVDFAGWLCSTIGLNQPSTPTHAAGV
Chain of Glycogen synthase kinase-3 beta (Homo sapiens) (P49841 whole entry, looked up): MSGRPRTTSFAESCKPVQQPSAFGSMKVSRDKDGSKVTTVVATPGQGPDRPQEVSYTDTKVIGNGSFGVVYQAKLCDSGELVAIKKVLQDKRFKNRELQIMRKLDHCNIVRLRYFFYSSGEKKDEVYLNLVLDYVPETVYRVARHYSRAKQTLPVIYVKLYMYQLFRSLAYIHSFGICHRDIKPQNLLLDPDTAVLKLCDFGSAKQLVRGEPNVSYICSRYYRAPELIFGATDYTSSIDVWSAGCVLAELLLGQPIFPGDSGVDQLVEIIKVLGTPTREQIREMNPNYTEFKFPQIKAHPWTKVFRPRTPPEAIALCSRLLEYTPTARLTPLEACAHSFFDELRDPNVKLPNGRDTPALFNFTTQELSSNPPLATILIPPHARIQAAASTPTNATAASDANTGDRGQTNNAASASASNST
Chain of Casein kinase II subunit alpha (Homo sapiens) (P68400 whole entry, looked up): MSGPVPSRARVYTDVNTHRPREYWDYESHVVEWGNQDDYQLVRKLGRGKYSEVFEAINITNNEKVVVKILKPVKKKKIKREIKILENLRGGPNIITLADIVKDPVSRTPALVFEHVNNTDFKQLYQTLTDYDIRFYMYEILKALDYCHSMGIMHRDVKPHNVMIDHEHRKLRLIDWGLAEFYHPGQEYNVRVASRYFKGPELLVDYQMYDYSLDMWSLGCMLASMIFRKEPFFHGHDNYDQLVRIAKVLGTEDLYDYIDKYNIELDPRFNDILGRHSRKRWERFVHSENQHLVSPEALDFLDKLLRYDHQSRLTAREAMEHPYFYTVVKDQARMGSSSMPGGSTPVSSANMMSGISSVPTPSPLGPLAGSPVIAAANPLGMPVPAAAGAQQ
Chain of RAC-alpha serine/threonine-protein kinase (Homo sapiens) (P31749 whole entry): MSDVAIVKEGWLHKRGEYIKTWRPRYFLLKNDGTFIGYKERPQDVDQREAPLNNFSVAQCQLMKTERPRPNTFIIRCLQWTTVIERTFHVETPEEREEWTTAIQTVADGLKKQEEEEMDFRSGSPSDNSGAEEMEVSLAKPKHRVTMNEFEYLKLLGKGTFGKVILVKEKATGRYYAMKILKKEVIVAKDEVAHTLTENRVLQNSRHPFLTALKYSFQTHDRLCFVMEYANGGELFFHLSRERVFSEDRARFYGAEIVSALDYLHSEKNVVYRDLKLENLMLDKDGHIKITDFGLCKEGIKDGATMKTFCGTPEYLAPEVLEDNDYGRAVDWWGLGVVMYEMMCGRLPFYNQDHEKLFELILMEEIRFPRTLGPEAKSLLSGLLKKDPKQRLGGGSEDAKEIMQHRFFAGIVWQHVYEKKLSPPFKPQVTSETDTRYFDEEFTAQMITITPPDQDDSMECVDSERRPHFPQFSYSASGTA
Chain of MAP kinase-activated protein kinase 2 (Homo sapiens) (P49137 whole entry, looked up): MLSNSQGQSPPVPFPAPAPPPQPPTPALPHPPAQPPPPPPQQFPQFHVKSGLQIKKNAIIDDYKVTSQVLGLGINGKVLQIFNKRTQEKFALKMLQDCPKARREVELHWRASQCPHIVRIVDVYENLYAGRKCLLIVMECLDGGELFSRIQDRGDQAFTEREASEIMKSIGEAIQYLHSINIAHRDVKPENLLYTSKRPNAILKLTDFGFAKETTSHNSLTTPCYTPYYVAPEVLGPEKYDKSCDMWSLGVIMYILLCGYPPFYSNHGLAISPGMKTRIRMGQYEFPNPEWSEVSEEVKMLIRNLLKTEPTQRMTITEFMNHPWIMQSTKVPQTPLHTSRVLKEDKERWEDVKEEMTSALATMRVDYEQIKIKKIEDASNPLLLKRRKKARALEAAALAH

Usually IC50 stands for the concentration needed to halve the response being measured. A word on the inhibition: it is how much of the control response was suppressed. Low values mean little suppression, high ones strong suppression. Consider `O=C1NC(=O)c2c1c1c(O)ccc(O)c1c1[nH]c3ccccc3c21`, for which it took 0.311 µM to reach half-maximal inhibition in test [1] (IC50). The values for the inhibition in test [2] and in test [3] were 96% and 2.5%, respectively.

Turning to `O=C1NC(=O)c2c1c1[nH]cnc1c1[nH]c3ccccc3c21` [GRANULATIMIDE], the concentration for half-maximal inhibition (IC50) came out at 0.35 µM in [4] and 0.081 µM in test [1]. This compound yielded an inhibition in test [3] of 58%.

Regarding `O=c1ccc(=O)c2c1c1[nH]c3ccccc3c1c1c(=O)[nH]c(=O)c21`, 0.269 µM corresponded to half-maximal inhibition in test [1] (IC50). Further, the inhibition in [2] was 86%.

On to `O=c1ccc(=O)c2c1c1[nH]c3ccc(O)cc3c1c1c(=O)[nH]c(=O)c21`, for which the IC50 in test [1] worked out at 0.027 µM; with HCT-116 it was 15.4 µM; in the test with HT-29 it was 50.6 µM; in the test on L1210 it was 8.4 µM. The residual activity in test [5] came out at 66%; in test [6] it was 77%; in the test listed under Homo sapiens [7], 40%; in test [8], 3%; in test [9], 33%; in the test listed under Homo sapiens [10], 85%. Also, the residual activity turned out to be 103% in the test listed under Homo sapiens [11]; 87% in the test listed under Homo sapiens [12]; 102% in [13]; 27% in test [14]; 62% in the test filed under Homo sapiens [15]; 19% in [16]. Further, the residual activity worked out at 98% in [17]; 61% in test [18]; 92% in test [19]; 73% in [20]; 22% in [21]; 16% in test [22]. In addition, the residual activity in test [23] stood at 87%. Moreover, the inhibition is 95% in test [2] and 63% in test [3].

As for `O=C1CCc2c1c1c(c3c2[nH]c2ccccc23)C(=O)NC1=O`, the IC50 is 0.043 µM in [1], 9.7 µM in the test with HCT-116, 16.1 µM with HT-29 and 58.4 µM with L1210. In addition, the inhibition in test [2] is 72%. In test [3], the outcome was inactive.

Consider `Cc1ccc2[nH]c3c4c(O)ccc(O)c4c4c(c3c2c1)C(=O)NC4=O`, for which the values for the IC50 (in test [1]; in the test with HCT-116; in the test on HT-29) were 0.161 µM, 1.6 µM and 3.8 µM, respectively. Further, the residual activity in test [5] came out at 102%; in [6], 95%; in the test filed under Homo sapiens [7], 34%; in [8], 32%; in [9], 28%; in the test listed under Homo sapiens [10], 86%. Also, the residual activity in the test listed under Homo sapiens [11] came out at 117%; in the test filed under Homo sapiens [12], 90%; in test [13], 93%; in test [14], 42%; in the test filed under Homo sapiens [15] it was 69%; in [16] it was 60%. Also, the residual activity in [17] was found to be 96%; in test [18] it was 117%; in test [19], 108%; in test [20], 57%; in test [21], 12%; in [22], 100%. Besides, the residual activity in test [23] was found to be 87%. In addition, the inhibition in test [2] was found to be 99%.

`Cc1ccc2[nH]c3c4c(=O)ccc(=O)c4c4c(=O)[nH]c(=O)c4c3c2c1`: the IC50 worked out at 0.107 µM in test [1], 0.7 µM in the test on HCT-116 and 20.6 µM with HT-29. For the same compound, the inhibition amounted to 86% in [2] and 52.5% in test [3].

For `O=C1NC(=O)c2c1c1c(O)ccc(OS(=O)(=O)O)c1c1[nH]c3ccccc3c21`, the 50% inhibitory concentration (IC50) is 1.79 µM in test [1], above 50 µM with HCT-116 and 46 µM in the test with HT-29. This compound yielded an inhibition in [2] of 62%.

Regarding `Cc1ccc2[nH]c3c4c(OS(=O)(=O)O)ccc(O)c4c4c(c3c2c1)C(=O)NC4=O`, the IC50 in test [1] was 0.893 µM; with HCT-116 it was above 40 µM; with HT-29 it was 50 µM. For the same compound, the inhibition in [2] is 70%.

On to `O=C1NC(=O)c2c1c1c(O)cccc1c1[nH]c3ccccc3c21`, for which the 50% inhibitory concentration (IC50) amounted to 0.904 µM in test [1], 17.5 µM with HCT-116 and 46.4 µM in the test with HT-29. The inhibition amounted to 93% in test [2] and 35% in test [3].

Turning to `O=C1NC(=O)c2c1c1c(c3[nH]c4ccccc4c23)C(=O)CCC1`, the half-inhibitory concentration (IC50) with HCT-116 was found to be 1.1 µM; with HT-29, 15.5 µM. For the same compound, the figures for the inhibition in [2] and in [3] were 15.3% and 8.5%, respectively.

Take `CC(C)(C)C(=O)Oc1ccc(O)c2c3c(c4c5ccccc5[nH]c4c12)C(=O)NC3=O`: the IC50 in test [1] worked out at 3.7 µM; in the test on HCT-116, 8.76 µM; in the test on HT-29 it was 7.28 µM. The inhibition in [2] worked out at 66%.

In [1], `O=c1[nH]c(=O)c2c1c1[nH]c3ccccc3c1c1c(=O)[nH]c(=O)c21` [BIS-IMIDE A] had a half-maximal inhibitory concentration (IC50) of 0.02 µM. In test [2], this compound displayed an inhibition of 94.4%. Also, the outcome in test [3] was inactive.

With `O=C1NC(=O)c2c1c1c(O)ccc(O)c1c1[nH]c3ccc(O)cc3c21`, the IC50 in test [4] was 5.4 µM; in test [1], 0.023 µM; in the test with HCT-116, 2.7 µM; in the test on HT-29 it was 26.4 µM; in the test on L1210, 1.4 µM. Moreover, the results for the inhibition in test [2] and in test [3] were 94% and 83.5%, respectively.

Values taken from ChEMBL document CHEMBL1148789, “Synthesis and biological activities of new checkpoint kinase 1 inhibitors structurally related to granulatimide” (J Med Chem, 2007).
